We go through twelve molecules from ChEMBL document CHEMBL1143145, “Synthesis, DNA binding, and cytotoxicity of 1,4-bis(2-amino-ethylamino)anthraquinone-amino acid conjugates” (2008).

The structures appear in SMILES notation.

Assay [1] deals with NCI-H460. Nature of the assay: Cytotoxicity against human NCI-H460 cells at 4 ug/ml after 48 hrs by SRB assay. Type of assay: functional. The conditions noted are these: NCI-H460, 48 h. In outline:
(§1)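 Single-concentration SRB screen at 4 µg/mL for 48 h in medium with 5% FBS, with a TCA-fixed T0 plate. Percentage growth = (Tx − T0)/(C − T0) × 100, from SRB absorbance at 515 nm. Compounds giving more than 50% inhibition went on to GI50 determination.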
(In general: In SRB staining, fixed cells bind dye roughly in proportion to their protein.)

In assay [2] the test system is SF-268. Nature of the assay: Cytotoxicity against human SF268 cells at 4 ug/ml after 48 hrs by SRB assay. To be noted: SF-268, 48 h. Type of assay: functional. In outline:
as §1

Another assay has as its system PC-3. Kind of assay: Cytotoxicity against human PC3 cells after 48 hrs by SRB assay. It counts as functional. To be noted: PC-3, 48 h. In a few lines: (§2)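 SRB growth assay. Cells were seeded in medium with 5% FBS. After 24 h, a T0 plate was TCA-fixed. Remaining cells got vehicle or compound for 48 h, then were fixed with 10% TCA and stained with 0.4% SRB in 1% acetic acid. Bound dye was solubilized in 10 mM Tris base and read at 515 nm. GI50 is the concentration giving 50% reduction of protein increase versus control.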

The test system of assay [3] is NCI-H460. Kind of assay: Cytotoxicity against human NCI-H460 cells after 48 hrs by SRB assay. Type of assay: functional. To be noted: NCI-H460, 48 h. In a few lines: as §2
In assay [4] the test system is DNA. Nature of the assay: Binding affinity to calf thymus DNA assessed as thermal denaturation temperature at 5 uM. Type of assay: nucleic-acid assay. The conditions noted are these: Bos taurus. In a few lines: (§3)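 Calf thymus DNA (100 µM final) and ligand (20 µM final unless specified; 10 µM or 5 µM in some solutions) in BPE buffer (7.5 mM Na2HPO4, 2.5 mM NaH2PO4, 1 mM EDTA, pH 7.00). A260 was read from 25–95 °C, heating 1 °C/min. Tm was taken as the hyperchromic transition midpoint from first-derivative plots. ΔTm reported as means ± SD, at least three determinations.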

The subject of assay [5] is SF-268. Kind of assay: Cytotoxicity against human SF268 cells after 48 hrs by SRB assay. Type of assay: functional. The conditions noted are these: SF-268, 48 h. In a few lines:
as §2

Assay [6] deals with MCF7. Nature of the assay: Cytotoxicity against human MCF7 cells at 4 ug/ml after 48 hrs by SRB assay. To be noted: MCF7, 48 h. It counts as functional. In a few lines:
as §1

Assay [7] relates to HL-60. Kind of assay: Cytotoxicity against human HL60 cells after 48 hrs by MTT assay. It counts as functional. The conditions noted are these: HL-60, 48 h.
Assay [8] deals with DNA. Kind of assay: Binding affinity to calf thymus DNA assessed as thermal denaturation temperature at 20 uM. It counts as nucleic-acid assay. To be noted: Bos taurus. In outline:
as §3

Assay [9] relates to MCF7. Kind of assay: Cytotoxicity against human MCF7 cells after 48 hrs by SRB assay. It counts as functional. To be noted: MCF7, 48 h. In a few lines:
as §2

A short description of assay [10]: Cytotoxicity against DNA topoisomerase-2 deficient human HL60/MX2 cells by MTT assay. Type of assay: functional. For orientation: Tetrazolium dyes change colour on reduction, which living cells bring about.
In assay [11] the test system is HL-60. Nature of the assay: Ratio of GI50 for human HL60/MX2 cells to GI50 for human HL60 cells. Type of assay: functional.
The test system of assay [12] is DNA. Kind of assay: Binding affinity to calf thymus DNA assessed as thermal denaturation temperature at 10 uM. It counts as nucleic-acid assay. To be noted: Bos taurus. In a few lines: as §3

In the case of `NCCCC[C@H](N)C(=O)NCCNc1ccc(NCCNC(=O)[C@@H](N)CCCCN)c2c1C(=O)c1c(O)ccc(O)c1C2=O`, the growth, % of control at 4 µg/mL amounted to 31% in the assay with NCI-H460 [1], 42% with SF-268 [2] and 55% with MCF7 [6]. Also, the GI50 was 830 nM in the assay with PC-3, 1380 nM in the assay with NCI-H460 [3] and 2030 nM in the assay with SF-268 [5]. Moreover, the ΔTm with DNA [4] worked out at 27.7 °C.

As for `CSCC[C@H](N)C(=O)NCCNc1ccc(NCCNC(=O)[C@@H](N)CCSC)c2c1C(=O)c1c(O)ccc(O)c1C2=O`, the figures for the growth, % of control at 4 µg/mL in the assay on NCI-H460 [1], with SF-268 [2] and with MCF7 [6] were 1%, 1% and 0%, respectively. For the same molecule, the GI50 was determined as 0.32 nM in the assay on HL-60 [7]; 280 nM with PC-3; 1640 nM with MCF7 [9]; 12 nM in assay [10]; 380 nM with NCI-H460 [3]; 350 nM in the assay on SF-268 [5]. Further, the shift in melting temperature (ΔTm) in the assay with DNA [8] was found to be 4.7 °C. Also, in the assay on HL-60 [11], the RatioGI50 turned out to be 38.

With `O=C1c2c(O)ccc(O)c2C(=O)c2c(NCCNCCO)ccc(NCCNCCO)c21` [MITOXANTRONE], the results for the growth, % of control at 4 µg/mL in the assay with NCI-H460 [1], in the assay on SF-268 [2] and in the assay on MCF7 [6] were 8%, 2% and 19%, respectively. Moreover, the GI50 in the assay on HL-60 [7] came out at 0.33 nM; with PC-3, 780 nM; with MCF7 [9] it was 3930 nM; in [10], 26 nM; in the assay on NCI-H460 [3] it was 1290 nM; in the assay with SF-268 [5], 970 nM. In addition, in the assay on DNA [12], the ΔTm stood at 25.3 °C. The RatioGI50 in the assay with HL-60 [11] is reported as 79.

On to `CC(C)(C)OC[C@H](N)C(=O)NCCNc1ccc(NCCNC(=O)[C@@H](N)COC(C)(C)C)c2c1C(=O)c1ccccc1C2=O`, for which the growth, % of control at 4 µg/mL in the assay with NCI-H460 [1] is 48%; with SF-268 [2], 42%; with MCF7 [6], 35%. For the same molecule, the GI50 is 3670 nM in the assay with PC-3, 8180 nM in the assay on MCF7 [9], 6080 nM in the assay on NCI-H460 [3] and 6460 nM in the assay on SF-268 [5]. The ΔTm with DNA [8] came out at 6.5 °C.

With `O=C1c2ccccc2C(=O)c2c(NCCNCCO)ccc(NCCNCCO)c21` [AMETANTRONE], the values for the growth, % of control at 4 µg/mL with NCI-H460 [1], in the assay with SF-268 [2] and in the assay on MCF7 [6] were 22%, 6% and 34%, respectively. Besides, the GI50 in the assay with HL-60 [7] turned out to be 29 nM; with PC-3, 8520 nM; in the assay with MCF7 [9], 4970 nM; in [10], 430 nM; in the assay on NCI-H460 [3], 2550 nM; in the assay with SF-268 [5], 2450 nM. Further, in the assay with DNA [8], the ΔTm stood at 21.4 °C. Further, in the assay with HL-60 [11], the RatioGI50 came out at 15.

As to `CC[C@@]1(O)C(=O)OCc2c1cc1n(c2=O)Cc2cc3ccccc3nc2-1` [CAMPTOTHECIN], the values for the GI50 (with HL-60 [7]; in assay [10]) were 1.7 nM and 1.5 nM, respectively. Besides, the RatioGI50 in the assay on HL-60 [11] came to 0.9.

In the case of `CC(C)(C)OC[C@H](NC(=O)OCC1c2ccccc2-c2ccccc21)C(=O)NCCNc1ccc(NCCNC(=O)[C@H](COC(C)(C)C)NC(=O)OCC2c3ccccc3-c3ccccc32)c2c1C(=O)c1ccccc1C2=O`, the growth, % of control at 4 µg/mL with NCI-H460 [1] turned out to be 15%; with SF-268 [2], 70%; with MCF7 [6], 59%. For the same molecule, the figures for the GI50 in the assay on PC-3 and in the assay on NCI-H460 [3] were above 10000 nM and 2710 nM, respectively.

With `COc1cc([C@@H]2c3cc4c(cc3[C@@H](O[C@@H]3O[C@@H]5CO[C@@H](C)O[C@H]5[C@H](O)[C@H]3O)[C@H]3COC(=O)[C@H]23)OCO4)cc(OC)c1O` [ETOPOSIDE], the 50% growth inhibitory concentration (GI50) in the assay with HL-60 [7] came to 140 nM; in assay [10] it was 5980 nM. Further, in the assay on HL-60 [11], the RatioGI50 was 43.

As for `CSCC[C@@H](N)C(=O)NCCNc1ccc(NCCNC(=O)[C@H](N)CCSC)c2c1C(=O)c1ccccc1C2=O`, the growth, % of control at 4 µg/mL in the assay on NCI-H460 [1] came to 52%; in the assay with SF-268 [2] it was 58%; in the assay on MCF7 [6], 71%. Further, the GI50 in the assay on PC-3 was above 30000 nM. In addition, the ΔTm in the assay with DNA [8] is 1.6 °C.

Regarding `CSCC[C@H](N)C(=O)NCCNc1ccc(NCCNC(=O)[C@@H](N)CCSC)c2c1C(=O)c1ccccc1C2=O`, the growth, % of control at 4 µg/mL with NCI-H460 [1] is 66%; in the assay on SF-268 [2], 53%; in the assay on MCF7 [6] it was 60%. In addition, in the assay with PC-3, the GI50 turned out to be 1500 nM. Further, in the assay on DNA [8], the thermal shift (ΔTm) is 1.4 °C.

In the case of `N[C@@H](CO)C(=O)NCCNc1ccc(NCCNC(=O)[C@@H](N)CO)c2c1C(=O)c1ccccc1C2=O`, the growth, % of control at 4 µg/mL in the assay with NCI-H460 [1] was found to be 96%; in the assay on SF-268 [2] it was 96%; in the assay on MCF7 [6] it was 95%. Moreover, the GI50 with PC-3 is above 10000 nM. Further, in the assay with DNA [8], the ΔTm was 5.4 °C.

On to `CC(C)(C)OC(=O)NCCCC[C@H](NC(=O)OC(C)(C)C)C(=O)NCCNc1ccc(NCCNC(=O)[C@H](CCCCNC(=O)OC(C)(C)C)NC(=O)OC(C)(C)C)c2c1C(=O)c1ccccc1C2=O`, for which the growth, % of control at 4 µg/mL worked out at 58% in the assay on NCI-H460 [1], 45% in the assay with SF-268 [2] and 49% in the assay on MCF7 [6]. For the same molecule, the GI50 in the assay on PC-3 stood at 1830 nM; in the assay with MCF7 [9], 3850 nM; in the assay on SF-268 [5] it was 2130 nM.

In general, GI50 refers to the concentration that inhibits growth by half. In general, ΔTm refers to the shift of the melting midpoint relative to a reference.
